According to ChEMBL document CHEMBL3392995, “Erinacerins C-L, isoindolin-1-ones with α-glucosidase inhibitory activity from cultures of the medicinal mushroom Hericium erinaceus” (J Nat Prod, 2015):

What was measured:
HeLa = experiment: Cytotoxicity against human HeLa cells after 72 hrs by MTT assay; format: functional, cell-based
Procedure, shortened: (§1)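 MTT read-out of cell viability in A549 (human lung adenocarcinoma) and HeLa (cervical cancer) cells. Values are means of three independent experiments, each run in triplicate.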

[1] = Inhibition of baker's yeast alpha-glucosidase using p-nitrophenyl-alpha-D-glucopyranoside as substrate incubated with enzyme for 10 mins prior to substrate challenge for 15 mins by microplate reader analysis; set-up: species or system Saccharomyces cerevisiae
Procedure, shortened: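 Run in 96-well format, read as absorbance at 405 nm. Control used phosphate buffer in place of sample; blank used phosphate buffer in place of α-glucosidase. Inhibition (%) = [(ODcontrol − ODcontrol blank) − (ODtest − ODtest blank)]/(ODcontrol − ODcontrol blank) × 100. Acarbose served as positive control. Means of three independent experiments, each in triplicate.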

A549 = experiment: Cytotoxicity against human A549 cells after 72 hrs by MTT assay; format: functional, cell-based; conditions: A549, 72 h; procedure, shortened: as §1

SMILES: O=C(O)[C@@H](Cc1ccccc1)N1Cc2ccccc2C1=O
- IC50 (HeLa): > 100 µM
- IC50 [1]: > 200 µM
- IC50 (A549): > 100 µM

SMILES: C/C(=C\Cc1c(O)cc2c(c1O)CN(CCO)C2=O)CC/C=C(\C)C(=O)O
- IC50 (HeLa): > 100 µM
- IC50 [1]: 24.2 µM
- IC50 (A549): > 100 µM

SMILES: CC(C)[C@H](C(=O)O)N1Cc2ccccc2C1=O
- IC50 (HeLa): > 100 µM
- IC50 [1]: > 200 µM
- IC50 (A549): 41.5 µM

SMILES: C/C(=C\Cc1c(O)cc2c(c1O)CN([C@H](C(=O)O)C(C)C)C2=O)CC/C=C(\C)C(=O)O
- IC50 (HeLa): > 100 µM
- IC50 [1]: 12.8 µM
- IC50 (A549): > 100 µM

SMILES: CC(C)[C@@H](C(=O)O)N1Cc2ccccc2C1=O
- IC50 (HeLa): > 100 µM
- IC50 [1]: > 200 µM
- IC50 (A549): 89.7 µM

SMILES: CC[C@H](C)[C@@H](C(=O)O)N1Cc2ccccc2C1=O
- IC50 (HeLa): > 100 µM
- IC50 [1]: > 200 µM
- IC50 (A549): > 100 µM

SMILES: COC(=O)C/C=C(\C)CCc1c(O)cc2c(c1O)CN([C@@H](Cc1ccccc1)C(=O)OC)C2=O
- IC50 (HeLa): > 100 µM
- IC50 [1]: 19.8 µM
- IC50 (A549): > 100 µM

SMILES: C[C@H]1O[C@H](O[C@H]2[C@H](O)[C@@H](O)[C@@H](O[C@H]3[C@H](O)[C@@H](O)C(O)O[C@@H]3CO)O[C@@H]2CO)[C@H](O)[C@@H](O)[C@@H]1N[C@H]1C=C(CO)[C@@H](O)[C@H](O)[C@H]1O (some centres undefined) [ACARBOSE]
- IC50 [1]: 383 µM

SMILES: COc1cc2c(c(O)c1C/C=C(\C)CCC=C(C)C)CN(CCc1ccccc1)C2=O
- IC50 (HeLa): 40.5 µM
- IC50 [1]: 5.3 µM
- IC50 (A549): 49 µM

SMILES: C/C(=C\Cc1c(O)cc2c(c1O)CNC2=O)CC/C=C(\C)C(=O)O
- IC50 (HeLa): > 100 µM
- IC50 [1]: > 200 µM
- IC50 (A549): > 100 µM

SMILES: COC(=O)CC/C(C)=C/Cc1c(O)cc2c(c1O)CNC2=O
- IC50 (HeLa): > 100 µM
- IC50 [1]: 145 µM
- IC50 (A549): > 100 µM

SMILES: COC(=O)C/C=C(\C)CCc1c(O)cc2c(c1O)CNC2=O
- IC50 (HeLa): > 100 µM
- IC50 [1]: 10.3 µM
- IC50 (A549): > 100 µM

SMILES: COC(=O)CC/C(C)=C/Cc1c(O)cc2c(c1O)CN(CCO)C2=O
- IC50 (HeLa): > 100 µM
- IC50 [1]: 97.8 µM
- IC50 (A549): > 100 µM

SMILES: COC(=O)CC/C(C)=C/Cc1c(O)cc2c(c1O)CN([C@@H](Cc1ccccc1)C(=O)OC)C2=O
- IC50 (HeLa): > 100 µM
- IC50 [1]: 15.5 µM
- IC50 (A549): 89.7 µM

SMILES: O=C(O)[C@H](Cc1ccccc1)N1Cc2ccccc2C1=O
- IC50 (HeLa): > 100 µM
- IC50 [1]: > 200 µM
- IC50 (A549): > 100 µM

SMILES: COC(=O)C/C=C(\C)CCc1c(O)cc2c(c1O)CN(CCO)C2=O
- IC50 (HeLa): > 100 µM
- IC50 [1]: 18.6 µM
- IC50 (A549): 96.1 µM

SMILES: CC[C@H](C)[C@@H](C(=O)O)N1Cc2c(cc(O)c(C/C=C(\C)CC/C=C(\C)C(=O)O)c2O)C1=O
- IC50 (HeLa): > 100 µM
- IC50 [1]: 39.6 µM
- IC50 (A549): > 100 µM
